# Assay results collected from several papers.
# Each line is one published result; the experiments were not run side by side.
# Cell line: HepG2
# Effect on: cell growth or viability
Structure (SMILES),test,setting,CC50
COCC(=O)N1CCC[C@H](C(=O)NCc2nc(-c3cccnc3)cs2)C1,ATP luminescence,96 h,> 50 µM
O=C1C(NCCc2ccc(O)cc2)=CC2=NCCc3c[nH]c1c32,MTT,72 h,4 µM
CCCCCCCNC[C@@H](O)c1cc(Cl)cc2c1-c1ccc(Cl)cc1C2,,48 h,5 µM
O=C1C=C2NCCc3c[nH]c(c32)C1=O,MTT,72 h,50 µM
CCOCC(=O)N1CCC[C@H](C(=O)NCc2nc(-c3ccccc3)cs2)C1,ATP luminescence,96 h,> 50 µM
O=C1c2ccccc2-n2c1nc1ccccc1c2=O,ATP luminescence,,6 to 9 µM
O=C1c2[nH]cc3c2C(=NCC3)c2c(-c3ccc(O)cc3)c[nH]c21,MTT,72 h,0.3 µM
CCCCCCCCNC[C@@H](O)c1cc(Cl)cc2c1-c1ccc(Cl)cc1C2,,48 h,9 µM
COCC(=O)N1CCC[C@@H](C(=O)NCc2nc(-c3ccccc3)cs2)C1,ATP luminescence,96 h,> 50 µM
O[C@@H](CN[C@H](COCC1CC1)Cc1ccccc1)c1cc(Cl)cc2c1-c1ccc(Cl)cc1C2,,48 h,13.8 µM
Cn1cc2c3c1C(=O)C(NCCc1ccc(O)cc1)=CC3=[N+](C)CC2,MTT,72 h,0.5 µM
CC[C@@](N)(c1cnc(C(F)(F)F)c(Cl)c1)c1c2ncn(C3CC3)c(=O)c2nn1C,ATP luminescence,,> 50 µM
CCCCCCNC[C@@H](O)c1cc(Cl)cc2c1-c1ccc(Cl)cc1C2,,48 h,6.3 µM
CCOCC(=O)N1CCC[C@H](C(=O)NCc2nc(-c3ccc(C)nc3)cs2)C1,ATP luminescence,96 h,> 50 µM
Cn1cc2c3c1C(=O)C(NCCc1ccc(O)cc1)=CC3=NCC2,MTT,72 h,1 µM
